Bioassay records (PubChem BioAssay)
TAG inh – inhibitors of triacylglycerol accumulation | inhibition, % at 12.5 µM | H9c2 cells, Nile Red lipid (TAG) fluorescence; cells loaded with 200 µM oleic acid | 230,000 tested, 0.66% active;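 active = pattern-corrected inhibition of lipid staining of at least 50% with the nuclear-stain viability signal not falling by more than 50%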;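 also: 0% = DMSO wells and 100% = triacsin C control wells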
A1 inh – inhibitors of the anti-apoptotic protein A1, read as caspase activation | 330,000 tested, 0.066% active | caspase activation, % (test concentration not listed) | MEF A1-2A-BIM cells, Caspase-Glo 3/7 luminescence, 3 h; percent of clofoctol response, vehicle zero;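 active = over half of replicate activation scores above 10%, or exactly half above 10 with the replicate mean above 10; inconclusive = replicate mean below 10 yet half the replicates above 10; inactive = over half of replicates below 10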
T cruzi inh – T. cruzi replication inhibition | T. cruzi beta-gal in NIH3T3, luminescence, 90 h | inhibition, % (no concentration beside the values) | 300,000 tested, 1.4% active | AID 1885;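 active = mean inhibition across valid replicates above about 55%, limit read from the data; inconclusive = mean below that limit but half or more replicates reach it; inactive = mean below it, under half of replicates reach it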;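 also: signal also drops with host cell toxicity which is not excluded here; 0% = plate median of DMSO wells and 100% = zero luminescence signal; higher percent means less beta-gal luminescence so fewer parasites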
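Material: NIH/3T3 host cells with β-galactosidase reporter T. cruzi; Input: 5,000 host fibroblasts per well; Medium: DMEM, 2% fetal bovine serum; Compound: 50 nL DMSO compound solution per well; Schedule: 3 h host attachment, then at least 90 h co-culture; Detection: luminescent β-galactosidase signal after 60 min lysis.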
CSC inhib – blocks cancer stem cells. cancer stem cell-like cells viability, luminescence. inhibition, % at 7.5 µM. 300,000 tested, 1.1% active. AID 2717; in the data active = inhibition above about 75%; inconclusive = no clear call, values can overlap the other calls; tested in HMLE shEcad cells
Calb FLC – affects C. albicans growth with fluconazole | C. albicans CaCi-2 + fluconazole, Alamar Blue growth, 48 h | growth inhibition, % (test concentration not listed) | 300,000 tested, 0.57% active | AID 1979;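 active = growth inhibition above about 58% in most replicates, limit read from the data, passing the limit was not always enough; inconclusive = exactly half the replicates above a set limit; inactive = most replicates below a set limit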;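 also: all wells also contain fluconazole at 8 µg/ml as a sub-toxic cotreatment; 0% = median of DMSO wells and 100% = median of geldanamycin control wells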
Beta cell apopt – blocks beta cell apoptosis; INS-1E cytokine-induced death, ATP luminescence, 48 h; percent of positive-control rescue, neutral wells zero; 300,000 tested, 0.8% active; protection from apoptosis, % (concentration not given with the values); AID 435005;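 active = Every replicate reaches about 75%, or at least half do and their mean reaches it too, limit read from the data; inconclusive = At least half of replicates reach the limit but their mean does not; inactive = Under half of replicates reach the limit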;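 also: 0% = cytokine-treated negative control wells and 100% = positive control rescue; higher means more ATP so stronger rescue from cytokine killing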
Numbers without * were called inactive. Hits are enriched below; roughly 3.1% of the tested compounds scored in any of these assays.

COc1ccccc1CNC(=O)COC(=O)c1cc(=O)c2ccccc2o1 was read as TAG inh 8.3, A1 inh -0.9, CSC inhib -10.5 and Beta cell apopt -0.9.
For O=C(CCN1CCN(Cc2ccccc2)CC1)Nc1cccc(Cl)c1 the results were TAG inh -13.0, A1 inh 0.5, T cruzi inh 54.8*, CSC inhib -2.6, Calb FLC -10.4 and Beta cell apopt -2.9.
For NC(=S)N/N=C/c1ccc2ccccc2c1 the results were A1 inh -1.6, T cruzi inh 58.4*, CSC inhib -0.5, Calb FLC -26.6 and Beta cell apopt 6.0.
For CCOc1ccccc1CN1CCCC(CNC(=O)Cc2ccc(OC)cc2)C1 (stereo unspecified) the results were A1 inh -0.5, T cruzi inh 58.8*, CSC inhib 1.4, Calb FLC -19.4 and Beta cell apopt -3.7.
Screening C=CCn1c(O)c(N=NC(=S)Nc2ccccc2F)c2ccccc21 returned TAG inh 13.9, A1 inh 1.2, T cruzi inh 48.7, CSC inhib 2.4, Calb FLC -5.3 and Beta cell apopt 56.3.
Screening CCC(Sc1nc2ccncc2[nH]1)C(=O)Nc1ccc(C)c(Cl)c1 (stereo unspecified) returned TAG inh 10.3, A1 inh 0.0, T cruzi inh 61.9*, CSC inhib 0.3, Calb FLC 27.4 and Beta cell apopt 0.1.
`COc1ccc(Br)cc1/C(C)=N/NC1=NCCN1` gave TAG inh -14.2, A1 inh -0.1, T cruzi inh -12.9, CSC inhib 4.3, Calb FLC -16.5 and Beta cell apopt 10.2.
For C=CCn1c(O)c(N=NC(=S)Nc2ccccc2F)c2cc(S(=O)(=O)N3CCOCC3)ccc21 the results were TAG inh 21.1, A1 inh 0.1, T cruzi inh 57.5*, CSC inhib -13.6, Calb FLC 70.9 and Beta cell apopt 28.0.
`COc1cc2c(cc1OC)CN(C1CCCN(Cc3cc(Cl)ccc3O)C1)CC2` (stereo unspecified) gave A1 inh 0.9, T cruzi inh 49.8, CSC inhib 26.3, Calb FLC -0.5 and Beta cell apopt -7.0.
Cc1[nH]c(=O)nc(SCc2cccc(Cl)c2)c1C#N was read as A1 inh 0.8, T cruzi inh 0.5, CSC inhib 11.1, Calb FLC 10.5 and Beta cell apopt -1.1.
Screening Cc1ccc(S(=O)(=O)c2c(C)nn(C(C)(C)C)c2OC(=O)c2ccc(Br)o2)cc1 returned TAG inh 3.7, A1 inh -0.5, T cruzi inh 2.4, CSC inhib 91.3*, Calb FLC 86.5* and Beta cell apopt -12.1.
Screening Clc1ccc(-c2c[n+](Cc3cccc(Cl)c3)c3n2CCC3)cc1 returned TAG inh -12.9, A1 inh 0.4, T cruzi inh 59.6*, CSC inhib 16.8, Calb FLC -3.0 and Beta cell apopt 21.8.
`Cc1nn(-c2ccccc2)c(Cl)c1/C=N/Nc1ccc(S(=O)(=O)Nc2ccccc2C(=O)O)cc1[N+](=O)[O-]` gave A1 inh -0.4, T cruzi inh -15.1, CSC inhib 96.4*, Calb FLC 62.8 and Beta cell apopt -1.1.
`COc1cccc(-c2sc3ccccc3c2-c2ccc(OCCN(C)C)cc2)c1` gave TAG inh 21.2, A1 inh -1.3, CSC inhib 104.4* and Beta cell apopt 20.0.
`CCOC(=O)C1(C)CCCN(C(=O)c2ccc(-c3ccccc3)cc2)C1` (stereo unspecified) gave TAG inh 4.6.
CC(=O)Nc1ccc(-c2ccnc3c2CC(C)(C(=O)Nc2cccc(Oc4ccccc4)c2)O3)cc1 (stereo unspecified) was read as TAG inh 2.9.
For O=C(Cc1ccc2c(c1)OCCO2)c1c(O)cc(O)cc1O the results were A1 inh -1.0, T cruzi inh 3.0, CSC inhib 21.6, Calb FLC 5.3 and Beta cell apopt -6.9.
O=C(N/N=C/c1ccc([N+](=O)[O-])s1)c1cccc(Br)c1 was read as TAG inh -98.4, A1 inh 0.0, T cruzi inh 92.8*, CSC inhib 15.6, Calb FLC 23.5 and Beta cell apopt 60.2.
